Assay outcomes deposited in PubChem BioAssay by several laboratories.
This excerpt belongs to a sample that is enriched for hits.
Mdm2 ligase inh: Mdm2 E3 ligase (human) inhibition; cell-based MDM2 ubiquitination luciferase reporter, 2 h; 0 = plate control, 100 = twice control, blank-subtracted; signal enhancement, % at 5 µM; hit rate 0.11% among 210,000; AID 1230;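 active = signal enhancement of 30% or more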;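 note: luminescence tracks abundance of the self-degrading MDM2-luciferase fusion protein; higher signal means inhibition of MDM2 E3 ligase activity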
Target sequence (Q00987 whole entry, looked up, the tested form may be a part): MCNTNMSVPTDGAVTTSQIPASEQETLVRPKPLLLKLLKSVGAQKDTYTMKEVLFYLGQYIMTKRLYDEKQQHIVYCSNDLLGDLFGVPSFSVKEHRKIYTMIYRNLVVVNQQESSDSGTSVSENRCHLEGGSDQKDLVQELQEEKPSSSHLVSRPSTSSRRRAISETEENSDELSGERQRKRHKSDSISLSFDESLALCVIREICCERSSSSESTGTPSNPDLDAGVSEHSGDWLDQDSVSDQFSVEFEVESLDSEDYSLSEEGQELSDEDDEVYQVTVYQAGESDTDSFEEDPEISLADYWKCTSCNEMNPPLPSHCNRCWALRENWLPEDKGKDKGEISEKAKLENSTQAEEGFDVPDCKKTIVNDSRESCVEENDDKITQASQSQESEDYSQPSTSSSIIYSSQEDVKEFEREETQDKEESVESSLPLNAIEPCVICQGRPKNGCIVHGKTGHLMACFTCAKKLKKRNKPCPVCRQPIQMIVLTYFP
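Test system: mammalian cells stably expressing self-ubiquitinating, self-degrading MDM2 E3–luciferase fusion; Amount: 2000 cells in each well; Medium: DMEM; Schedule: 4 h settle plus 2 h compound, 37 °C; Technique: SteadyLite luciferase luminescence after 15 min room-temperature reagent incubation; Benchmarks: plate control and blank wells.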
Lmaj promast: reduces viability of Leishmania major promastigotes; resazurin fluorescence viability; inhibition, % at 10 µM; hit rate 9% among 200,000; in the data active = inhibition above about 50%;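 note: promastigotes grown with compound for 44 hours at 28 °C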
S1P4 agonist: human S1P4 receptor agonism | O95977 | S1P4-expressing cell line, agonist reporter assay | activation, % at 4.98 µM | hit rate 0.35% among 220,000 | AID 1509; in the data active = activation above about 11%;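 note: 0% = DMSO vehicle and 100% = reference agonist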
S1P3 antag: S1P3 (human) receptor antagonism; Q99500; CHO S1P3 NFAT-BLA reporter, FRET fluorescence, antagonist mode; inhibition, % at 4.98 µM; hit rate 0.27% among 170,000;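 active = inhibition above the plate cutoff, the mean inhibition of test wells on that plate plus 3 SD, cut at about 28% in these data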;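 note: cells challenged with S1P at its EC80 of 0.8 µM; blue over green emission ratio from cleaved BLA substrate after 4 h stimulation; 0% = S1P-stimulated wells and 100% = unstimulated DMSO-only wells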
S1P4 antagonist: blocks the human S1P4 receptor; O95977; S1P4-expressing cells, antagonist mode, reporter read-out; inhibition, % at 4.98 µM; hit rate 0.26% among 220,000; AID 1510; in the data active = inhibition above about 29%;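 note: 0% = wells stimulated with agonist and 100% = vehicle wells without agonist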
An asterisk follows results filed as active; . = no result given.

SMILES	Mdm2 ligase inh	Lmaj promast	S1P4 agonist	S1P3 antag	S1P4 antagonist
O=C(NCCc1c[nH]c2ccccc12)/C(=C\c1ccco1)NC(=O)c1ccco1	-11.1	55.5*	0.2	0.1	-6.4
C=CCc1cc(Cl)ccc1OCCNCCOC	-1.4	95.0*	-0.4	24.8	1.9
c1ccc(CCNc2ccnc3cc4ccccc4cc23)cc1	-39.0	100.5*	6.1	-12.7	8.9
O=C(Nc1ccc2c(c1)nc1n2CCN(Cc2ccccc2)C1)c1cccs1	-35.8	47.5	0.4	3.8	-5.8
COCCNC(=O)c1onc(CCl)c1C(=O)OC	16.1	92.2*	0.5	.	2.6
CCN(CC)CCCNc1oc(-c2cccc(Cl)c2)nc1C#N	-15.7	100.6*	-2.3	-36.6	-16.7
Cc1nc2c(-c3ccc(F)cc3)c(C)nn2c(C)c1CCC(=O)Nc1ccccc1	-2.5	.	0.1	8.6	5.9
CCOc1ccsc1C(=O)OC	-2.0	.	1.1	1.7	7.8
COc1ccccc1NS(=O)(=O)c1cccc(NC(=O)c2ccc3ccccc3n2)c1	0.9	43.0	-2.6	3.0	-3.8
Cc1occc1-c1nnc(SCC(=O)N2CCCc3ccccc32)n1Cc1ccco1	-12.3	74.3*	0.7	-32.2	-11.1
CC(C)(C)NCCOCCOc1ccc(Cl)cc1C(C)(C)C	-13.1	91.0*	-0.9	10.8	7.4
CC(C)Cn1c(SCC(=O)N2CCCCC2)nc2ccccc2c1=O	1.0	23.6	0.8	.	-0.7
O=c1[nH]c(N/N=C/c2ccccc2)nc2ccccc12	-16.8	57.8*	4.0	.	4.9
CCc1ccc(S(=O)(=O)Nc2cc(SCC(=O)O)c(O)c3ccccc23)cc1	-4.7	98.6*	0.0	-9.1	3.5
Cc1nn(Cc2ccccc2)c(C)c1/C=N/NC(=O)c1ccccc1O	-7.8	.	0.6	-3.2	9.1
O=C(CCN1C(=O)C2C3C=CC(C3)C2C1=O)Nc1ccccn1 (configuration not stated)	-24.8	-1.5	-0.5	-21.6	-16.1
CCN(CCNC(=O)C1CCCN(Cc2nc(-c3ccc(OC)cc3)oc2C)C1)c1ccccc1 (configuration not stated)	-10.0	50.7*	-0.1	9.2	11.3
Cc1nc2c(ncn2-c2ccccc2)c(=O)n1NC(=O)CN1CCN(C)CC1	-7.7	.	-0.7	-10.7	1.4
O=C(NC1CCCC1)C(c1ccc(Cl)cc1)N(Cc1ccc(F)cc1)C(=O)CCl (configuration not stated)	-18.9	100.4*	-2.0	1.9	-1.1
CC(C)(C)N1C(=O)c2ccccc2NC(=O)N1Cc1ccc(Br)cc1	-0.4	99.2*	-0.2	.	-12.2
COc1ccc(C2=NNC(c3cccs3)=Nc3ccc(OC)cc32)cc1	-5.4	9.9	1.4	.	-16.8
CS/C(=N\N(C)C(N)=O)c1ccccc1	-5.9	69.4*	0.0	-4.0	-22.9
O=C(CCCC(=O)N(c1ccc2c(c1)OCCO2)C(C(=O)NC1CCCCC1)c1ccc(Cl)cc1)Nc1ccccn1 (configuration not stated)	-1.7	58.2*	-0.8	.	-4.2
Cc1ccc2cc(CN(CC3CCCO3)C(=S)NCc3ccco3)c(=O)[nH]c2c1 (configuration not stated)	-5.4	25.8	0.8	-0.4	2.0
Cc1cnc(C(=O)Nc2ccccc2F)cn1	.	-3.7	0.5	.	-17.6
SMILES	Mdm2 ligase inh	Lmaj promast	S1P4 agonist	S1P3 antag	S1P4 antagonist
C=CCN1C(=O)/C(=C/c2ccc(OC(C)=O)c(OCC)c2[N+](=O)[O-])SC1=S	-7.3	91.4*	1.4	-3.3	-10.9
O=C1[C@H](CC[C@H](O)c2ccc(F)cc2)[C@@H](c2ccc(O)cc2)N1c1ccc(F)cc1	.	.	0.6	-5.1	3.5
CC1(CCc2ccccc2)NC(=O)N(CC(=O)N2CC(=O)Nc3ccccc32)C1=O (configuration not stated)	-12.6	.	1.6	-12.9	-14.0
COc1cccc2[nH]c3c(N4CC(C)CC(C)C4)ncnc3c12 (configuration not stated)	-34.9	99.9*	-0.2	.	-34.3
Cn1cnc([N+](=O)[O-])c1Oc1ccccc1	2.3	23.5	0.3	1.1	-25.3
Cc1cc(C)c(C)c(S(=O)(=O)NC(C)C(=O)O)c1C (configuration not stated)	-5.6	.	2.6	-4.8	-3.8
COc1ccc(-n2ncc3c(NCCN4CCOCC4)ncnc32)cc1	.	92.0*	2.0	.	5.6
COc1cc(C(=O)NCCc2c[nH]c3ccccc23)ccc1OCc1c(C)noc1C	-3.2	17.7	0.1	4.4	-10.9
CC(C)c1ccccc1NC(=O)CNC(C)c1ccc(F)cc1 (configuration not stated)	-6.8	3.0	-0.6	13.5	-16.5
CCOC(=O)C1CCN(CCC(=O)Nc2ccccc2)CC1	-2.5	79.1*	-0.4	.	-26.3
CCOc1ccccc1Nc1ccnc2cc(Cl)ccc12	1.1	52.8*	2.2	3.1	6.9
COc1cc(C=O)ccc1OCCOCCOc1cc(C)ccc1Cl	-5.9	72.7*	-1.1	.	-19.4
COc1ccc(OC)c(C2C(C(N)=O)=C(C)Nc3nc(CCCO)nn32)c1 (configuration not stated)	-25.7	-5.3	0.4	-27.8	-8.3
O=C1CC(=C2c3ccccc3-c3ccccc32)C(=O)N1CCCCN1CCN(c2ccccc2)CC1	-10.6	99.4*	3.2	.	-7.4
CN1CCN(C2=Nc3cc(F)ccc3Cc3ccccc32)CC1	.	.	0.8	-11.4	7.9
O=S(=O)(c1cccc2cccc(Cl)c12)N1CCCC1	-6.0	4.3	0.5	1.5	3.2
N#CC1=C(N)N(c2ccccc2)C(c2cccc([N+](=O)[O-])c2)C1(C#N)C#N (configuration not stated)	-7.3	54.1*	-0.5	.	-7.7
COC(=O)N/N=C/c1ccc(OC(=O)c2ccco2)c(OC)c1	-8.5	.	-0.4	-17.0	4.2
COc1ccc(Br)c(OC)c1C(=O)NC(=O)Nc1nc(C)cc(C)n1	-16.8	.	-1.8	0.5	1.1
O=c1[nH]c2cc([N+](=O)[O-])c([N+](=O)[O-])cc2[nH]c1=O	-12.9	4.3	0.2	-15.3	-4.7
Clc1cc(Br)ccc1OCCCNCc1ccccc1	-14.8	99.2*	-1.7	0.2	-1.9
Cc1c(/C=N/NC(=O)c2ccc(O)cc2)c2ccccn2c1C(=O)c1ccc(F)cc1	3.8	91.6*	0.2	-11.2	-17.1
COc1ccc2c(c1)c(CC(=O)Nc1cccc(S(N)(=O)=O)c1)c(C)n2C(=O)c1ccc(Cl)cc1	.	.	-0.2	5.1	-6.8
CCCCNc1ccc2nsnc2c1[N+](=O)[O-]	-8.7	-6.2	2.7	7.1	-22.5
COC(=O)c1ccc(C(=O)OC)c(NC(=O)COC(=O)C2CCCCC2)c1	-8.1	-3.7	0.0	.	2.9
